This note sets out measurements from publication PMC6430714 (Journal of the American Chemical Society, 2018).

The term MIC denotes the lowest concentration that inhibits growth of the organism. Read a low MIC as greater potency.

Molecules are shown by their SMILES. ≈ marks a conversion by molar mass, not a printed value.

The test system of assay [1] is S. aureus biofilms (MSSA and two MRSA strains). Kind of assay: MBEC, summarised over the S. aureus strains. In kind it is cell-based, Staphylococcus aureus. To be noted: TSB; range as stated in text (Table 1, Table SI-1).
The next assay concerns MSSA (29213). Kind of assay: Minimum inhibitory concentration, broth microdilution. It counts as cell-based. To be noted: Staphylococcus aureus. (Broth dilution looks for growth in wells or tubes with falling amounts of substance.)
A further assay deals with MRSA (USA400 MW2). Described as above. It counts as cell-based. The following applies: Staphylococcus aureus.
The next assay deals with MRSA (USA300 LAC). The description is as above. In kind it is cell-based. The following applies: Staphylococcus aureus.
The next assay relates to MRSA USA400 MW2 biofilms. The assay is described as follows: Confocal microscopy of biofilms, SYTO 9/PI live/dead staining. In kind it is cell-based, Staphylococcus aureus. The following applies: 80 μM, 5 h treatment in TSB, 48 h biofilms, SYTO 9/PI fluorescence. The method in brief:
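USA400 MW2 grown in TSB with shaking at 37 °C to stationary phase, then adjusted in TSB to 1 × 10^7 CFU/mL. Eight-well chambered coverglass coated with 50 μg/mL fibronectin for 30 min at room temperature and PBS-washed twice. Biofilms grown statically, humidified, 37 °C, 48 h, then PBS-washed twice. Stained with SYTO 9 (all cells) and PI (dead cells) in TSB; 10× compound solution added.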

For the next assay, the system named is MRSA USA300 LAC biofilms. Kind of assay: Murine skin wound excisional biofilm model. It counts as in vivo, C57BL/6 mice. To be noted: topical 0.05%, 5 h; not statistically significant.
A further assay relates to S. aureus strain 29213. Kind of assay: Resistance evolution experiment. It counts as cell-based, Staphylococcus aureus. To be noted: 14 day period, strain 29213, daily passage from 1/2 MIC well. In short, it runs like this: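 An MIC assay on strain 29213 was repeated daily for 14 days, each incubated 24 h at 37 °C. Colonies from TSA were suspended in PBS to OD600 0.1 and diluted 1:100 in Mueller–Hinton broth. Inoculum was added to 2-fold serial dilutions of test compound in MHB. MIC was the lowest concentration with no growth by OD600.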

Regarding `CN[C@H](CC(C)C)C(=O)N[C@H]1C(=O)N[C@@H](CC(N)=O)C(=O)N[C@H]2C(=O)N[C@H]3C(=O)N[C@H](C(=O)N[C@H](C(=O)O)c4cc(O)cc(O)c4-c4cc3ccc4O)[C@H](O[C@H]3C[C@](C)(N)[C@@H](O)[C@H](C)O3)c3ccc(c(Cl)c3)Oc3cc2cc(c3O[C@@H]2O[C@H](CO)[C@@H](O)[C@H](O)[C@H]2O[C@H]2C[C@](C)(NCc3ccc(-c4ccc(Cl)cc4)cc3)[C@@H](O)[C@H](C)O2)Oc2ccc(cc2Cl)[C@H]1O` [Oritavancin], the “MBEC range over the S. aureus strains” value in assay [1] was 12 to 32 µM.
As to `CN[C@H](CC(C)C)C(=O)N[C@H]1C(=O)N[C@@H](CC(N)=O)C(=O)N[C@H]2C(=O)N[C@H]3C(=O)N[C@H](C(=O)N[C@H](C(=O)O)c4cc(O)cc(O)c4-c4cc3ccc4O)[C@H](O)c3ccc(c(Cl)c3)Oc3cc2cc(c3O[C@@H]2O[C@H](CO)[C@@H](O)[C@H](O)[C@H]2O[C@H]2C[C@](C)(N)[C@H](O)[C@H](C)O2)Oc2ccc(cc2Cl)[C@H]1O` [V, vancomycin], the MIC against MSSA (29213), in the assay on MRSA (USA400 MW2) and against MRSA (USA300 LAC) was 0.5 µM (≈ 0.725 µg/mL) throughout. In the assay with MRSA USA400 MW2 biofilms, this compound registered a viable biofilm bacteria of 65%. Also, the “fold reduction in median CFU/wound compared to untreated mice” value in the assay with MRSA USA300 LAC biofilms was 6 fold. Moreover, the “fold increase in MIC over serial passage” value in the assay with S. aureus strain 29213 was 4 fold.
For the compound `CN[C@H]1C(=O)N[C@@H]2Cc3ccc(cc3)Oc3cc4cc(c3O[C@@H]3O[C@H](C(=O)O)[C@@H](O)[C@H](O)[C@H]3NC(=O)CCCCCCCCC(C)C)Oc3ccc(cc3Cl)[C@@H](O)[C@@H]3NC(=O)[C@H](NC(=O)[C@@H]4NC(=O)[C@@H](NC2=O)c2cc(cc(O)c2Cl)Oc2cc1ccc2O)c1ccc(O)c(c1)-c1c(O[C@H]2O[C@H](CO)[C@@H](O)[C@H](O)[C@@H]2O)cc(O)cc1[C@@H](C(=O)NCCCN(C)C)NC3=O` [dalbavancin], the “MBEC range over the S. aureus strains” value in assay [1] was in the range of 8 to 20 µM.
